≈ marks a conversion by molar mass, not a printed value.
Key:
[1] = test system: Human immunodeficiency virus 1; experiment: Toxicity value against wild type HIV-1 IIIB was determined; type: functional
Outline: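 MT4 cells (150 000 cells/mL) mock-infected, run in parallel with HIV-infected cultures over an identical compound concentration range. Incubated 3 days at 37 °C, 5% CO₂. Reduced expression of the […] GFP reporter serves as the toxicity marker.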

[2] = test system: Human immunodeficiency virus 1; experiment: Protease inhibitory activity against HIV-1 r13025 mutant strain was determined; type: functional, organism-based
[3] = test system: Human immunodeficiency virus 1; experiment: Protease inhibitory activity against HIV-1 r13034 mutant strain was determined; type: functional, organism-based
[4] = test system: Human immunodeficiency virus 1; experiment: Protease inhibitory activity against HIV-1 r13363 mutant strain was determined; type: functional, organism-based
[5] = test system: Human immunodeficiency virus 1; experiment: Protease inhibitory activity against HIV-1 GSS004421 mutant strain was determined; type: functional, organism-based
[6] = test system: Human immunodeficiency virus 1; experiment: Protease inhibitory activity against wild type HIV-1 IIIB was determined; type: functional, organism-based
Rattus norvegicus = organism: Rattus norvegicus; experiment: In vitro metabolic stability value after 30 min of incubation with liver microsomes of rat was determined; type: functional; details: Microsome
Outline: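 Compound at 10 µM incubated at 37 °C with dog, human or rat liver microsomes. Residual parent compound quantified directly by LC-MS. Value is percent parent remaining after 30 min.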

Caco-2 [7] = experiment: In vitro increase in apparent permeability from apical to basolateral was determined in Caco-2 (human colon carcinoma) cells; type: functional, cell-based
Outline: (§1)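 Caco-2 monolayer apparent permeability measured apical-to-basolateral and basolateral-to-apical; reported as Papp in cm/s (×10⁶).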

Caco-2 [8] = experiment: In vitro increase in apparent permeability from basolateral to apical was determined in Caco-2 (human colon carcinoma) cells; type: functional, cell-based; outline: as §1
[9] = In vitro solubility at was determined; pH=5; type: ADME
Outline: (§2)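 Aqueous solubility measured at pH 5 and pH 7, expressed in […].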

[10] = In vitro solubility at was determined; pH=7; type: ADME; outline: as §2
[11] = Maximum plasma concentration value in dog was determined at a dosage of 20 mg/kg; type: ADME, organism-based, Canis lupus familiaris; set-up: dose 20 mg/kg
Outline: (§3)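 Oral dosing in dog at 20 mg/kg, coadministered with ritonavir. Compound given as a solution in PEG400 or in 40% w/v hydroxypropyl-β-cyclodextrin with 2% citric acid. Plasma Cmax, Tmax, t1/2 and AUC determined.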

[12] = In vivo half life value in dog was determined at a dosage of 20 mg/kg; type: ADME, organism-based, Canis lupus familiaris; set-up: dose 20 mg/kg; outline: as §3
[13] = target: Human immunodeficiency virus type 1 protease (Human immunodeficiency virus 1, UniProt Q72874); experiment: Binding affinity against HIV-1 protease
Outline: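 Isothermal titration calorimetry by displacement: the protease was pre-titrated with acetylpepstatin (300 µM) as the weaker binder, then the inhibitor (125 or 200 µM in the syringe) was injected to saturation into protease (9–21 µM). Buffer was 10 mM sodium acetate pH 5.0, 2% DMSO, 2 mM TCEP. Heats of dilution were subtracted, and each run was done at least twice.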

[14] = In vivo area under the concentration time curve value in dog was determined at a dosage of 20 mg/kg; type: ADME, organism-based, Canis lupus familiaris; set-up: dose 20 mg/kg; outline: as §3
[15] = In vivo time to reach maximum plasma concentration value in dog was determined at a dosage of 20 mg/kg; type: ADME, organism-based, Canis lupus familiaris; set-up: dose 20 mg/kg; outline: as §3

SMILES | pCC50 [1] | pEC50 [2] | pEC50 [3] | pEC50 [4] | pEC50 [5] | EC50 [6] | Metabolic stability (Rattus norvegicus) | Papp (Caco-2 [7]) | Papp (Caco-2 [8]) | solubility [9] | solubility [10] | Cmax [11] | half-life [12] | Kd [13] | AUC [14] | Tmax [15]
CC(C)c1nc(CN(C)C(=O)N[C@H](C(=O)N[C@@H](Cc2ccccc2)C[C@H](O)[C@H](Cc2ccccc2)NC(=O)OCc2cncs2)C(C)C)cs1 [RITONAVIR] | 4.53 | 5.99 | 5.3 | 4.89 | 4.97 | 64.6 nM | – | – | – | – | – | – | – | – | – | –
CC(C)CN(C[C@@H](O)[C@H](Cc1ccccc1)NC(=O)O[C@H]1CO[C@H]2OCC[C@H]21)S(=O)(=O)c1ccc2nc(N(C)CCCN3CCCC3)sc2c1 | 4.58 | 6.16 | 7.36 | 5.52 | 6.81 | 24 nM | – | – | – | – | – | – | – | – | – | –
CC(C)CN(C[C@@H](O)[C@H](Cc1ccccc1)NC(=O)OC1CCOC1)S(=O)(=O)c1ccc(N)cc1 (single isomer, unassigned) | < 4.49 | 6.43 | 6.01 | 4.95 | 5.75 | 43.7 nM | – | – | – | – | – | – | – | – | – | –
CNCCNc1nc2ccc(S(=O)(=O)N(CC(C)C)C[C@@H](O)[C@H](Cc3ccccc3)NC(=O)O[C@H]3CO[C@H]4OCC[C@H]43)cc2s1 | < 4.49 | 6.49 | 6.43 | 6.11 | 6.5 | 209 nM | – | – | – | – | – | – | – | – | – | –
Cc1cccc(C)c1OCC(=O)N[C@@H](Cc1ccccc1)[C@@H](O)C[C@H](Cc1ccccc1)NC(=O)[C@H](C(C)C)N1CCCNC1=O [LOPINAVIR] | 4.95 | 7.84 | 6.59 | 6.28 | 6.02 | 9.77 nM | – | – | – | – | – | – | – | – | – | –
CC(C)CN(C[C@@H](O)[C@H](Cc1ccccc1)NC(=O)O[C@H]1CO[C@H]2OCC[C@H]21)S(=O)(=O)c1ccc2nc(N(C)CCCN3CCCC3)oc2c1 | < 4.49 | 6.63 | 6.34 | 5.22 | 6.22 | 69.2 nM | – | – | – | – | – | – | – | – | – | –
CC(C)CN(C[C@@H](O)[C@H](Cc1ccccc1)NC(=O)O[C@H]1CO[C@H]2OCC[C@H]21)S(=O)(=O)c1ccc2nc(N)sc2c1 | 4.77 | 8.51 | 8.42 | 7.9 | 8.59 | 9.12 nM | 77% | 9.9 ×10⁻⁶ cm/s | 27.3 ×10⁻⁶ cm/s | < 10 µg/mL | < 10 µg/mL | – | – | – | – | –
CC(C)CN(C[C@@H](O)[C@H](Cc1ccccc1)NC(=O)O[C@H]1CO[C@H]2OCC[C@H]21)S(=O)(=O)c1ccc2ncsc2c1 | < 4.49 | 7.83 | 8.11 | 6.57 | 7.78 | 1.1 nM | – | – | – | – | – | – | – | – | – | –
CC(C)CN(C[C@@H](O)[C@H](Cc1ccccc1)NC(=O)O[C@H]1CO[C@H]2OCC[C@H]21)S(=O)(=O)c1ccc2nc(NCCN(C)C)sc2c1 | < 4.49 | 7.84 | 8.09 | 7.67 | 7.9 | 11.2 nM | 19% | 6.1 ×10⁻⁶ cm/s | 26.6 ×10⁻⁶ cm/s | 410 µg/mL (≈ 607 µM) | 40 µg/mL (≈ 59.2 µM) | – | – | – | – | –
CC(C)CN(C[C@@H](O)[C@H](Cc1ccccc1)NC(=O)O[C@H]1CO[C@H]2OCC[C@H]21)S(=O)(=O)c1ccc2nc(NCCN3CCCC3)sc2c1 | < 4.49 | 7.88 | 7.91 | 7.49 | 7.86 | 11 nM | 56% | 3.5 ×10⁻⁶ cm/s | 21.7 ×10⁻⁶ cm/s | 90 µg/mL (≈ 128 µM) | < 10 µg/mL | 1970 ng/mL | 1.66 h | 0.0637 nM | 6050 ng·h/mL | 0.5 h
CNc1nc2ccc(S(=O)(=O)N(CC(C)C)C[C@@H](O)[C@H](Cc3ccccc3)NC(=O)O[C@H]3CO[C@H]4OCC[C@H]43)cc2s1 | < 4.49 | 8.81 | 8.81 | 7.81 | 8.59 | 0.912 nM | 72% | 19.3 ×10⁻⁶ cm/s | 14.2 ×10⁻⁶ cm/s | < 10 µg/mL | < 10 µg/mL | – | – | – | – | –
CC(C)(C)NC(=O)[C@@H]1CN(Cc2cccnc2)CCN1C[C@@H](O)C[C@@H](Cc1ccccc1)C(=O)N[C@H]1c2ccccc2C[C@H]1O.O | < 4.49 | 5.97 | 5.9 | 6.39 | 6.47 | 39.8 nM | – | – | – | – | – | – | – | – | – | –
CC(C)CN(C[C@@H](O)[C@H](Cc1ccccc1)NC(=O)O[C@H]1CO[C@H]2OCC[C@H]21)S(=O)(=O)c1ccc2nc(N(C)C)sc2c1 | < 4.49 | 7.31 | – | 5.36 | 6.59 | 3.47 nM | – | – | – | – | – | – | – | – | – | –
CC(C)CN(C[C@@H](O)[C@H](Cc1ccccc1)NC(=O)O[C@H]1CO[C@H]2OCC[C@H]21)S(=O)(=O)c1ccc2nc(N(C)CCN3CCCC3)oc2c1 | < 4.49 | 6.65 | 6.73 | 5.85 | 6.55 | 33.1 nM | – | – | – | – | – | – | – | – | – | –
CC(C)CN(C[C@@H](O)[C@H](Cc1ccccc1)NC(=O)O[C@H]1CO[C@H]2OCC[C@H]21)S(=O)(=O)c1ccc2nc(NCCN(C)C)oc2c1 | < 4.49 | 6.87 | 7.61 | 6.7 | 6.81 | 81.3 nM | – | – | – | – | – | – | – | – | – | –
CCC[C@@]1(CCc2ccccc2)CC(O)=C([C@H](CC)c2cccc(NS(=O)(=O)c3ccc(C(F)(F)F)cn3)c2)C(=O)O1 | < 4.49 | 5.74 | – | 6.15 | 6.73 | 501 nM | – | – | – | – | – | – | – | – | – | –
CC(C)CN(C[C@@H](O)[C@H](Cc1ccccc1)NC(=O)O[C@H]1CO[C@H]2OCC[C@H]21)S(=O)(=O)c1ccc2nc(NCCN3CCCC3)oc2c1 | 4.49 | 7.12 | 7.48 | 6.88 | 7.21 | 26.3 nM | – | – | – | – | – | – | – | – | – | –
CC(C)CN(C[C@@H](O)[C@H](Cc1ccccc1)NC(=O)O[C@H]1CO[C@H]2OCC[C@H]21)S(=O)(=O)c1ccc2nc(N(C)CCCN(C)C)sc2c1 | 4.68 | 6.95 | 7.32 | 6.08 | 6.71 | 14.8 nM | 47% | 2 ×10⁻⁶ cm/s | 8.5 ×10⁻⁶ cm/s | 1640 µg/mL (≈ 2330 µM) | 1180 µg/mL (≈ 1680 µM) | 1680 ng/mL | 2.9 h | – | 6590 ng·h/mL | 1 h
CC(C)(C)NC(=O)[C@@H]1C[C@@H]2CCCC[C@@H]2CN1C[C@@H](O)[C@H](Cc1ccccc1)NC(=O)[C@H](CC(N)=O)NC(=O)c1ccc2ccccc2n1 | 4.68 | 6.83 | 5.91 | 7.54 | 6.3 | 26.3 nM | – | – | – | – | – | – | – | – | – | –
CC(C)CN(C[C@@H](O)[C@H](Cc1ccccc1)NC(=O)O[C@H]1CO[C@H]2OCC[C@H]21)S(=O)(=O)c1ccc2nc(N(C)C)oc2c1 | < 4.49 | 6.66 | 6.92 | 5.38 | 6.58 | 4.17 nM | – | – | – | – | – | – | – | – | – | –
CC(C)CN(C[C@@H](O)[C@H](Cc1ccccc1)NC(=O)O[C@H]1CO[C@H]2OCC[C@H]21)S(=O)(=O)c1ccc2nc(N(C)CCN3CCCC3)sc2c1 | 4.52 | 6.5 | 6.85 | 5.64 | 6.29 | 5.62 nM | – | – | – | – | – | – | – | – | – | –
Cc1c(O)cccc1C(=O)N[C@@H](CSc1ccccc1)[C@H](O)CN1C[C@H]2CCCC[C@H]2C[C@H]1C(=O)NC(C)(C)C | 4.75 | 5.31 | 5.9 | 5.82 | 6.28 | 70.8 nM | – | – | – | – | – | – | – | – | – | –
COC(=O)N[C@H](C(=O)N[C@@H](Cc1ccccc1)[C@@H](O)CN(Cc1ccc(-c2ccccn2)cc1)NC(=O)[C@@H](NC(=O)OC)C(C)(C)C)C(C)(C)C [ATAZANAVIR] | 4.53 | 5.78 | – | 7.23 | 7.32 | 15.1 nM | – | – | – | – | – | – | – | – | – | –
CC(C)CN(C[C@@H](O)[C@H](Cc1ccccc1)NC(=O)O[C@H]1CO[C@H]2OCC[C@H]21)S(=O)(=O)c1ccc2nc(NCCCN(C)C)sc2c1 | 4.73 | 7.69 | 8.17 | 7.53 | 7.72 | 57.5 nM | – | – | – | – | – | – | – | – | – | –
